Measurements pooled from the literature.
Compare with care: the assays were run in different laboratories. pIC50: −log10 of the molar value.
Kir1 channel protein: Kir1 channel protein (Aedes aegypti, UniProt L0EQS9)
MMP14: Matrix metalloproteinase-14 (MMP14, Homo sapiens, UniProt P50281)
BTK: Tyrosine-protein kinase BTK (BTK, Homo sapiens, UniProt Q06187)
NTSR1: Neurotensin receptor type 1 (NTSR1, Homo sapiens, UniProt P30989)
PDE11A: Dual 3',5'-cyclic-AMP and -GMP phosphodiesterase 11A (PDE11A, Homo sapiens, UniProt Q9HCR9)
CYP2E1: Cytochrome P450 2E1 (CYP2E1, Homo sapiens, UniProt P05181)
ABHD6: Monoacylglycerol lipase ABHD6 (ABHD6, Homo sapiens, UniProt Q9BV23)

Compound	target	assay	test system	setting	pIC50
O=[N+]([O-])c1ccc(N2CCN(S(=O)(=O)c3ccc(Cl)cc3)CC2)cc1NCc1cccnc1	Kir1 channel protein	ion flux, inhibitor			5.83
O=C(O)CC(=O)C(=O)O	L-lactate dehydrogenase B chain (LDHB, Homo sapiens, UniProt P07195)	enzyme activity, inhibitor			2.99
CCNC(=O)c1nc(-c2ccc3[nH]c(-c4nc(C)no4)cc3c2)c(C)[nH]1	MMP14	enzyme activity, inhibitor			< 4.70
COc1ccc(F)cc1C(=O)NCc1ccc(-c2nn([C@@H](C)C(F)(F)F)c(N)c2C(N)=O)cc1	BTK	phosphorylation in cells, inhibitor			8.41
Cc1cc(O)cc(C)c1C[C@H](NC(=O)[C@@H]1CCCN1C(=O)[C@H](CCCNC(=N)N)NC(=O)[C@H](CCCNC(=N)N)N(C)C(=O)CNC(=O)[C@@H](CO)NC(=O)CNC(=O)[C@H](Cc1cn(CCNC(=O)[C@H](Cc2ccc(O)cc2)NC(=O)[C@H](CC(C)C)NC(=O)C2OC2C(=O)O)nn1)NC(=O)CN1CCN(CC(=O)O)CCN(CC(=O)O)CCN(CC(=O)O)CC1)C(=O)N[C@H](C(=O)N[C@@H](CC(C)C)C(=O)O)C(C)(C)C (mixture of isomers)	NTSR1	ligand displacement, radioligand			7.06
O=[N+]([O-])c1ccc(N2CCN(S(=O)(=O)c3ccc(F)cc3)CC2)cc1NCc1ccncc1	Kir1 channel protein	ion current, inhibitor, patch clamp			7.30
Cc1noc(-c2cc3cc(-c4nc(C(=O)NCc5ccccc5)[nH]c4C)ccc3[nH]2)n1	MMP14	enzyme activity, inhibitor			< 4.70
N#Cc1ccc(N2CCN(S(=O)(=O)c3ccc(Cl)cc3)CC2)cc1NCc1ccncc1	Kir1 channel protein	ion flux, inhibitor			6.13
CSc1ccc(/C=C2/C(C)=C(CC(=O)O)c3cc(F)ccc32)cc1	PDE11A	enzyme activity, inhibitor			< 4.00
Cc1noc(-c2cc3cc(-c4nc(C(=O)NCc5ccc(=O)[nH]c5)[nH]c4C)ccc3[nH]2)n1	MMP14	enzyme activity, inhibitor			< 4.62
CC(C)(C)c1cc(Cc2cc(C(C)(C)C)c(O)c(C(C)(C)C)c2)cc(C(C)(C)C)c1O	Sarcoplasmic/endoplasmic reticulum calcium ATPase 1 (ATP2A1, Oryctolagus cuniculus, UniProt P04191)	ATPase activity, inhibitor, absorbance		pH 7.3	4.77
COc1ccc(CNc2c(CO)cnc3c(C4CC4)cc(C#N)cc23)cn1	PDE11A	enzyme activity, inhibitor			< 5.00
Cc1noc(-c2cc3cc(-c4nc(C(=O)NCc5ccccn5)[nH]c4C)ccc3[nH]2)n1	MMP14	enzyme activity, inhibitor			< 4.70
O=C(c1cc(O)c(O)c([N+](=O)[O-])c1)c1ccccc1F	Catechol O-methyltransferase (COMT, Sus scrofa, UniProt Q99028)	enzyme activity, inhibitor			7.55
Cc1cnc(-c2ccc(-c3ccc(NC(=O)Nc4c(F)cc(F)cc4F)cc3F)c3c2C(=O)NC3)[nH]1	Vascular endothelial growth factor receptor 1 (FLT1, Homo sapiens, UniProt P17948)	enzyme activity, inhibitor			< 6.00
O=[N+]([O-])c1ccc(N2CCN(S(=O)(=O)c3ccc(Cl)cc3)CC2)cc1NCc1ccco1	Kir1 channel protein	ion flux, inhibitor			6.08
Cc1noc(-c2cc3cc(-c4nc(C(=O)NCc5cccnc5)[nH]c4C)ccc3[nH]2)n1	MMP14	enzyme activity, inhibitor			< 4.70
CN1CCN(c2ccc(Nc3ncc4cc(C#N)c(=O)n(C5CCCC5)c4n3)cc2)CC1	Receptor tyrosine-protein kinase erbB-4 (ERBB4, Homo sapiens, UniProt Q15303)	enzyme activity, inhibitor			5.51
O=S(=O)(c1ccc(Cl)cc1)N1CCN(c2ccnc(NCc3ccncc3)c2)CC1	Kir1 channel protein	ion flux, inhibitor			5.05 to 5.40

Compound	target	assay	test system	setting	pIC50
O=C(Nc1c[nH]nc1C(=O)NC1CCNCC1)c1cc(F)cc(F)c1	Cyclin-dependent kinase 17 (CDK17, Homo sapiens, UniProt Q00537)	target engagement in cells, BRET			5.72
C=CC(=O)Nc1cc(Nc2nccc(Nc3cc(Cl)c(F)cc3C(C)(C)O)n2)c(OC)cc1N1CC[C@@H](N(C)C)C1	BTK	enzyme activity, inhibitor		with preincubation	6.67
CCc1cc(/C(C)=N/OCc2ccc(C3CCCCC3)c(C(F)(F)F)c2)ccc1CN1CC(C(=O)O)C1	CYP2E1	enzyme activity, inhibitor	human, liver microsomes	20 min	< 6.30
CC[C@H](C)[C@H](NC(C)=O)C(=O)N[C@@H](CCC(=O)O)C(=O)N[C@H](C(=O)N[C@H](C=O)CC(=O)O)[C@@H](C)O	Caspase-8 (CASP8, Homo sapiens, UniProt Q14790)	enzyme activity, inhibitor			8.76
O=[N+]([O-])c1ccc(N2CCN(S(=O)(=O)c3ccc(F)cc3)CC2)cc1NCc1ccco1	Kir1 channel protein	ion flux, inhibitor			5.89
O=C(Oc1nsnc1N1CCCCC1)N1CCOCC1	ABHD6	enzyme activity, inhibitor, fluorescence		lysate	7.28
O=[N+]([O-])c1ccc(N2CCN(S(=O)(=O)c3ccc(F)cc3)CC2)cc1NCc1ccccn1	Kir1 channel protein	ion current, inhibitor, patch clamp			7.45
Cc1cc(O)cc(C)c1C[C@H](NC(=O)[C@@H]1CCCN1C(=O)[C@H](CCCNC(=N)N)NC(=O)[C@H](CCCNC(=N)N)N(C)C(=O)CNC(=O)[C@@H](CO)NC(=O)CNC(=O)[C@H](Cc1cn(CCNC(=O)[C@H](CCCNC(=N)N)NC(=O)[C@H](CC(C)C)NC(=O)C2OC2C(=O)O)nn1)NC(=O)CN1CCN(CC(=O)O)CCN(CC(=O)O)CCN(CC(=O)O)CC1)C(=O)N[C@H](C(=O)N[C@@H](CC(C)C)C(=O)O)C(C)(C)C (mixture of isomers)	NTSR1	ligand displacement, radioligand			7.14
COc1ccc2c(Oc3ccc4c(C(=O)Nc5ccccc5N)cccc4c3)ccnc2c1	RAC-beta serine/threonine-protein kinase (AKT2, Homo sapiens, UniProt P31751)	enzyme activity, inhibitor			< 6.30
O=C(Oc1nsnc1N1CCc2ccccc2C1)N1CCCCC1	ABHD6	enzyme activity, inhibitor, fluorescence		lysate	6.34
O=[N+]([O-])c1ccc(N2CCN(S(=O)(=O)c3ccc(Cl)cc3)CC2)cc1NCc1ccncc1	Kir1 channel protein	ion flux, inhibitor			6.12
Cc1noc(-c2cc3cc(-c4nc(C(=O)NCC5CCOCC5)[nH]c4C)ccc3[nH]2)n1	MMP14	enzyme activity, inhibitor			< 4.70
O=C1Nc2cc(Oc3ccc4c(c3)NC(=O)C4=O)ccc2C1=O	Protein-glutamine gamma-glutamyltransferase (TGM2, Homo sapiens, UniProt P21980)	enzyme activity, inhibitor			4.40 to 4.52
CC1=CC(=O)C(C(C)C)=CC1=O	CYP2E1	enzyme activity, inhibitor, HPLC			4.01
O=C(Nc1cccnc1)N1CCC(Cc2cccc(Oc3ccc(C(F)(F)F)cn3)c2)CC1	Arylacetamide deacetylase (Homo sapiens, UniProt P22760)	enzyme activity, inhibitor			< 5.00
Cn1nc(C(=O)NCc2ccc(C(=O)O)cc2)cc1-c1ccc2[nH]c(-c3ccncc3)cc2c1	MMP14	enzyme activity, inhibitor			< 4.70
COc1cc2c(NC3CCN(C)CC3)nc(N3CCCN(C)CC3)nc2cc1OCCOCCN(C)C	Lysine-specific demethylase 4E (KDM4E, Homo sapiens, UniProt B2RXH2)	enzyme activity, inhibitor			< 4.24
O=C(O)c1cc2ccccc2c(Cc2c(O)c(C(=O)O)cc3ccccc23)c1O	DNA polymerase eta (POLH, Homo sapiens, UniProt Q9Y253)	enzyme activity, inhibitor			4.10
